Calls of active or inactive are those of the source. The calls are words filed in the database; no cut-off is given here.
How the values were obtained:
[1] = Antiinflammatory activity in mouse RAW264.7 cells assessed as inhibition of LPS-induced NO production pretreated for 30 mins followed by LPS stimulation for 24 hrs by Griess assay; format: functional, cell-based
Procedure, shortened: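 Cells seeded at 5 × 10^4 per well, grown 24 h, pretreated 30 min, then stimulated with 500 ng/mL LPS for 24 h; 0.5% DMSO vehicle in all wells; LPS-only and unstimulated blanks included; L-NIL as positive control. Medium reacted with Griess reagent, absorbance at 540 nm; IC50 reported.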

[2] = test system: Mus musculus; test: Antiinflammatory activity in BALB/c mouse assessed as inhibition of TPA-induced ear edema applied topically pretreated for 30 mins followed by TPA exposure measured after 4 hrs; format: functional
Procedure, shortened: (§1)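 Topical dosing of right ear at 2.5, 5 or 10 mg/mL, 30 min before TPA; left ear given acetone only as solvent control; 1% hydrocortisone as positive control. Mice killed 4 h after TPA, 7 mm central punches taken from both ears and weighed; edema rate (%) = [(weight right − weight left)/weight left] × 100%. n = 8 mice per group.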

[3] = test system: Mus musculus; test: Antiinflammatory activity in TPA-induced ear edema BALB/c mouse model assessed as reduction in epidermal hyperplasia applied topically pretreated for 30 mins followed by TPA exposure measured after 4 hrs by hematoxylin and eosin staining based light microscopic method; format: functional, tissue-based
Procedure, shortened: (§2)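 Right ear pretreated topically (2.5, 5, 10 mg/mL) 30 min before TPA for 4 h; left ear acetone only; 1% hydrocortisone as positive control. Ears fixed in 4% paraformaldehyde, paraffin-embedded, cut at 4 μm, H&E stained; representative area examined qualitatively by light microscopy at 200×; n = 8 mice per group.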

[4] = test system: Mus musculus; test: Antiinflammatory activity in TPA-induced ear edema BALB/c mouse model assessed as reduction in inflammatory cell infilteration applied topically pretreated for 30 mins followed by TPA exposure measured after 4 hrs by hematoxylin and eosin staining based light microscopic method; format: functional, tissue-based; procedure, shortened: as §2
[5] = test system: RAW264.7; test: Inhibition of NF-kappaB in mouse RAW264.7 cells assessed as reduction in LPS-induced TNF-alpha level pretreated for 30 mins followed by LPS stimulation for 24 hrs by ELISA; format: cell-based
Procedure, shortened: (§3)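 Pretreatment at 0.3, 1, 3 or 9 μM for 30 min, then LPS 500 ng/mL for 24 h; culture supernatant assayed for TNF-α and IL-6 by ELISA kits; means ± SD of three independent experiments.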

[6] = test system: RAW264.7; test: Inhibition of NF-kappaB in mouse RAW264.7 cells assessed as reduction in LPS-induced IL-6 level pretreated for 30 mins followed by LPS stimulation for 24 hrs by ELISA; format: cell-based; procedure, shortened: as §3
[7] = test system: RAW264.7; test: Inhibition of NF-kappaB in mouse RAW264.7 cells assessed as reduction in LPS-induced iNOS protein expression pretreated for 30 mins followed by LPS stimulation for 12 hrs by Western blot analysis; format: cell-based
Procedure, shortened: (§4)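 Cells 5 × 10^5 per well grown 24 h, serum-starved 12 h, pretreated 30 min, then LPS 500 ng/mL for 12 h. Lysates protein-normalized by BCA, 10% SDS-PAGE, PVDF, anti-iNOS or anti-COX-2 (1:1000) overnight at 4 °C, ECL detection; β-tubulin loading control.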

[8] = test system: Mus musculus; test: Antiinflammatory activity in BALB/c mouse assessed as inhibition of TPA-induced ear edema at 10 mg/ml applied topically pretreated for 30 mins followed by TPA exposure measured after 4 hrs; format: functional; procedure, shortened: as §1
[9] = test system: RAW264.7; test: Inhibition of LPS-induced NF-kappaB (unknown origin) transactivation expressed in mouse RAW264.7 cells pretreated for 30 mins followed by LPS stimulation for 6 hrs by luciferase reporter gene assay; format: cell-based; settings: Homo sapiens
Procedure, shortened: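 RAW 264.7 line stably carrying NF-κB-driven firefly luciferase, maintained with 500 μg/mL G418; seeded 5 × 10^5 per well, 24 h, pretreated 30 min at 2.5–20 μM, then 500 ng/mL LPS for 6 h; 0.5% DMSO vehicle; 20 μM PDTC positive control. Lysate luminescence read; three independent experiments, means ± SD.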

[10] = test system: RAW264.7; test: Inhibition of NF-kappaB in mouse RAW264.7 cells assessed as reduction in LPS-induced degradation of IkappaB-alpha pretreated for 30 mins followed by LPS stimulation for 1 hr by Western blot analysis; format: cell-based
Procedure, shortened: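 Serum-starved (12 h) cells pretreated 30 min at 2.5, 5 or 10 μM or 0.5% DMSO, then LPS 500 ng/mL for 1 h; Western blot for IκB-α and phospho-IκB-α (1:1000, 4 °C overnight), ECL, β-tubulin loading control; bands quantified from three independent experiments.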

[11] = target: Transcription factor p65 (Mus musculus) (UniProt Q04207); test: Inhibition of LPS-induced NF-kappaB p65 subunit translocation into nucleus of mouse RAW264.7 cells at 10 uM pretreated for 30 mins followed by LPS stimulation for 3 hrs by DAPI staining based immunofluorescence assay; format: cell-based
Procedure, shortened: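 Cells at 1 × 10^5/mL plated overnight, pretreated 30 min, then LPS 500 ng/mL for 3 h; fixed in 4% formaldehyde, permeabilized with 1% Triton X-100, blocked in 5% BSA, anti-p65 (1:100) overnight at 4 °C, Alexa 594 secondary, DAPI nuclei. High-content imaging; nuclear minus cytoplasmic fluorescence; three independent experiments.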

[12] = test system: RAW264.7; test: Inhibition of NF-kappaB in mouse RAW264.7 cells assessed as reduction in LPS-induced COX2 expression at 1 to 9 uM pretreated for 30 mins followed by LPS stimulation for 12 hrs by Western blot analysis; format: cell-based; procedure, shortened: as §4
[13] = test system: Mus musculus; test: Antiinflammatory activity in TPA-induced ear edema BALB/c mouse model assessed as reduction in epidermal hyperplasia at 10 mg/ml applied topically pretreated for 30 mins followed by TPA exposure measured after 4 hrs by hematoxylin and eosin staining based light microscopic method; format: functional, tissue-based; procedure, shortened: as §2
[14] = test system: Mus musculus; test: Antiinflammatory activity in TPA-induced ear edema BALB/c mouse model assessed as reduction in inflammatory cell infilteration at 10 mg/ml applied topically pretreated for 30 mins followed by TPA exposure measured after 4 hrs by hematoxylin and eosin staining based light microscopic method; format: functional, tissue-based; procedure, shortened: as §2
[15] = test system: RAW264.7; test: Inhibition of LPS-induced NF-kappaB (unknown origin) transactivation expressed in mouse RAW264.7 cells at 20 uM pretreated for 30 mins followed by LPS stimulation for 6 hrs by luciferase reporter gene assay; format: cell-based; settings: Homo sapiens
Procedure, shortened: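 RAW 264.7/NF-κB-luc cells (RAW 264.7 stably carrying an NF-κB-driven luciferase reporter), kept in DMEM with 10% FBS, penicillin/streptomycin and 500 μg/mL G418. Seeded at 5 × 10^5 per well for 24 h, then compound for 30 min before LPS 500 ng/mL for 6 h; DMSO 0.5% vehicle, PDTC 20 μM positive control. Firefly luminescence read on lysates; means ± SD of three independent experiments.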

Sequence of Transcription factor p65 (Mus musculus) (Q04207 whole entry): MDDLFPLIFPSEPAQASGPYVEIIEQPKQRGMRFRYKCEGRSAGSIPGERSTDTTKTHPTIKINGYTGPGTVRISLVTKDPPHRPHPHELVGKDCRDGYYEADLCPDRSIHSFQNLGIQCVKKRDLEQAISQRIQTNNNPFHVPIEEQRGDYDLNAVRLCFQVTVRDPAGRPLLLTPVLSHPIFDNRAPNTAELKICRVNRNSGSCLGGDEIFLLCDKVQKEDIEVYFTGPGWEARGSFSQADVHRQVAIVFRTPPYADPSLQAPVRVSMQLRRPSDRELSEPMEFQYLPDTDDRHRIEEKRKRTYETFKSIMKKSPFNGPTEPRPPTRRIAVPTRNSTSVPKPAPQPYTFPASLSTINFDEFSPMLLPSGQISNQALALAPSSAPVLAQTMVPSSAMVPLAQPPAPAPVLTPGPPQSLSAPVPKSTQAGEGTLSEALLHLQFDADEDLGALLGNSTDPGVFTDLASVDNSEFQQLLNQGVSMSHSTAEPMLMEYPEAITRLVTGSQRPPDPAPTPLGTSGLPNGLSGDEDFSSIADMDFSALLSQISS

C=C1[C@H]2C[C@H]2[C@]2(C)C=C3OC(=O)C(C)=C3C[C@@H]12 [CHLORANTHALACTONE A]
IC50 [1]: 33.2 µM

C=C1[C@H]2C[C@H]2[C@]2(C)[C@H](O)[C@@]3(OC)OC(=O)C(C)=C3C[C@@H]12
IC50 [1]: > 50 µM

CC1=C2CC3=C(CO)[C@H]4C[C@H]4[C@]3(C)C[C@@H]2OC1=O [CHLORAJAPOLIDE C]
IC50 [1]: > 50 µM

C[C@]12CCC(=O)C=C1CC[C@@H]1[C@@H]2[C@@H](O)C[C@@]2(C)[C@H]1CC[C@]2(O)C(=O)CO [HYDROCORTISONE]
inhibition (INH) [2]: 56.33% | Activity [3]: Active | Activity [4]: Active

C=C1[C@H]2C[C@H]2[C@]2(C)C[C@@H]3OC(=O)C(C)=C3C[C@]12O [SARCANDRALACTONE A]
IC50 [1]: > 50 µM

C=C1[C@H]2C[C@H]2[C@]2(C)C=C3OC(=O)C(C)=C3[C@H](OC(C)=O)[C@@H]12
IC50 [1]: 1.4 µM | inhibition [5]: Dose-dependent effect | inhibition [6]: Dose-dependent effect | inhibition [7]: Dose-dependent effect | inhibition at 10000 µg/mL [8]: 23.5% | inhibition [2]: Dose-dependent effect | inhibition [9]: Dose-dependent effect | inhibition [10]: Dose-dependent effect | inhibition [11]: Active | inhibition [12]: Active | Activity [13]: Active | Activity [14]: Active

CC(=N)NCCCC[C@H](N)C(=O)O [L-NIL]
IC50 [1]: 7.5 µM

S=C(S)N1CCCC1
inhibition [15]: Active

C=C1[C@H]2C[C@H]2[C@]2(C)[C@H](O)[C@]3(OC)OC(=O)C(C)=C3C[C@@H]12
IC50 [1]: > 50 µM

C=C1[C@H]2C[C@H]2[C@@]2(C)[C@H]1CC1=C(C)C(=O)O[C@@]1(O)[C@H]2O
IC50 [1]: 35.4 µM

C=C1[C@H]2C[C@H]2[C@]2(C)C[C@@H]3OC(=O)C(C)=C3C[C@@H]12
IC50 [1]: > 50 µM

C=C1[C@H]2C[C@H]2[C@]2(C)C=C3OC(=O)C(C)=C3C[C@@]12O
IC50 [1]: > 50 µM
